According to ChEMBL document CHEMBL1122581, “Antiviral activity of C-5 substituted tubercidin analogues” (1984):
In brackets after ≈: the same amount, converted by molar mass.

What was measured:
Assay type in all cases: functional
Human alphaherpesvirus 1 [1] = assay: Compound was tested for the concentration required to reduce HSV-1 (KOS) induced cytopathogenicity by 50% in primary rabbit kidney cell cultures
HeLa [2] = assay: Compound was tested for the concentration required to cause a microscopically detectable alteration in normal cell morphology in HeLa cell cultures; settings: Homo sapiens, read-out: Min cytotoxic concentration
How it was run: (§1)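 Uninfected cell monolayers were run in parallel with the antiviral assays and exposed to compound for the same period as the infected cultures. The end point was the lowest concentration giving a microscopically detectable disruption of normal cell morphology.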

Human alphaherpesvirus 2 [3] = assay: Compound was tested for the concentration required to reduce HSV-2 (G) induced cytopathogenicity by 50% in primary rabbit kidney cell cultures
L1210 = assay: Dose required to inhibit proliferation of L-1210 Cells by 50%; settings: Mus musculus, read-out: ID50 (the source's name)
How it was run: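 Inhibition of proliferation of murine leukemia L-1210 cells in exponential growth phase. ID50 is the dose inhibiting cell proliferation by 50%, given plus or minus standard deviation.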

Oryctolagus cuniculus [4] = organism: Oryctolagus cuniculus; assay: Compound was tested for the concentration required to cause a microscopically detectable alteration in normal cell morphology in primary rabbit kidney cell cultures; settings: read-out: Min cytotoxic concentration; how it was run: as §1
Coxsackievirus B4 [5] = assay: Compound was tested for the concentration required to reduce coxsackie virus B4 induced cytopathogenicity by 50% in HeLa cell cultures; settings: Enterovirus B
Human respirovirus 3 [6] = assay: Compound was tested for the concentration required to reduce parainfluenza virus type 3 induced cytopathogenicity by 50% in Vero cell cultures
Poliovirus 1 = assay: Concentration required to reduce polio virus type 1 induced cytopathogenicity by 50% in HeLa cell cultures.; settings: Enterovirus C
Vero [7] = assay: Compound was tested for the concentration required to cause a microscopically detectable alteration in normal cell morphology in Vero cell cultures; settings: Chlorocebus sabaeus, read-out: Min cytotoxic concentration; how it was run: as §1
[8] = system: Mammalian orthoreovirus 1; assay: Compound was tested for the concentration required to reduce reovirus type 1 induced cytopathogenicity by 50% in Vero cell cultures
[9] = system: Vesicular stomatitis virus; assay: Compound was tested for the concentration required to reduce vesicular stomatitis virus induced cytopathogenicity by 50% in HeLa cell cultures
[10] = system: Vesicular stomatitis virus; assay: Compound was tested for the concentration required to reduce vesicular stomatitis virus induced cytopathogenicity by 50% in primary rabbit kidney cell cultures
Coxsackievirus B4 [11] = assay: Compound was tested for the concentration required to reduce coxsackie virus B4 induced cytopathogenicity by 50% in Vero cell cultures; settings: Enterovirus B
Sindbis virus [12] = assay: Compound was tested for the concentration required to reduce sindbis virus induced cytopathogenicity by 50% in Vero cell cultures
Human alphaherpesvirus 1 [13] = assay: Concentration required to reduce HSV-1 (KOS) induced cytopathogenicity by 50% in primary rabbit kidney cell cultures.
HeLa [14] = assay: Concentration required to cause a microscopically detectable alteration in cell morphology in HeLa cell cultures.; settings: Homo sapiens, read-out: Min cytotoxic concentration; how it was run: as §1
Human alphaherpesvirus 2 [15] = assay: Concentration required to reduce HSV-2 (G) induced cytopathogenicity by 50% in primary rabbit kidney cell cultures.
Oryctolagus cuniculus [16] = organism: Oryctolagus cuniculus; assay: Concentration required to cause a microscopically detectable alteration in cell morphology in primary rabbit kidney cell cultures.; settings: read-out: Min cytotoxic concentration; how it was run: as §1
Coxsackievirus B4 [17] = assay: Concentration required to reduce coxsackie virus B4 induced cytopathogenicity by 50% in vero cell cultures.; settings: Enterovirus B
Coxsackievirus B4 [18] = assay: Concentration required to reduce coxsackie virus 4 induced cytopathogenicity by 50% in HeLa cell cultures.; settings: Enterovirus B
Human respirovirus 3 [19] = assay: Concentration required to reduce parainfluenza virus type 3 induced cytopathogenicity by 50% in vero cell cultures.
Vero [20] = assay: Concentration required to cause a microscopically detectable alteration in cell morphology in vero cell cultures.; settings: Chlorocebus sabaeus, read-out: Min cytotoxic concentration; how it was run: as §1
Sindbis virus [21] = assay: Concentration required to reduce sindbis virus induced cytopathogenicity by 50% in vero cell cultures.
[22] = system: Vesicular stomatitis virus; assay: Concentration required to reduce vesicular stomatitis virus induced cytopathogenicity by 50% in primary rabbit kidney cell cultures.
[23] = system: Mammalian orthoreovirus 1; assay: Concentration required to reduce reovirus type 1 induced cytopathogenicity by 50% in vero cell cultures.
[24] = system: Vesicular stomatitis virus; assay: Concentration required to reduce vesicular stomatitis virus induced cytopathogenicity by 50% in HeLa cell cultures.

| Compound | IC50 (L1210) [µg/mL] | MIC (Poliovirus 1) [µg/mL] | MIC (Human alphaherpesvirus 1 [13]) [µg/mL] | MCC (HeLa [14]) [µg/mL] | MIC (Human alphaherpesvirus 2 [15]) [µg/mL] | MCC (Oryctolagus cuniculus [16]) [µg/mL] | MIC (Coxsackievirus B4 [17]) [µg/mL] | MIC (Coxsackievirus B4 [18]) [µg/mL] | MIC (Human respirovirus 3 [19]) [µg/mL] | MCC (Vero [20]) [µg/mL] | MIC (Sindbis virus [21]) [µg/mL] | MIC [22] [µg/mL] | MIC [23] [µg/mL] | MIC [24] [µg/mL] | also measured |
| --- | --- | --- | --- | --- | --- | --- | --- | --- | --- | --- | --- | --- | --- | --- | --- |
| Nc1ncnc2c1ncn2C[C@@H](O)CO | 170 (≈ 813 µM) | > 400 | – | – | – | – | – | – | – | – | – | – | – | – | MIC (Human alphaherpesvirus 1 [1]): > 400 µg/mL; MCC (HeLa [2]): > 400 µg/mL; MIC (Human alphaherpesvirus 2 [3]): > 400 µg/mL; MCC (Oryctolagus cuniculus [4]): ≥ 400 µg/mL; MIC (Coxsackievirus B4 [5]): > 400 µg/mL; MIC (Human respirovirus 3 [6]): 20 µg/mL (≈ 95.6 µM); MCC (Vero [7]): > 400 µg/mL; MIC [8]: 70 µg/mL (≈ 335 µM); MIC [9]: 10 µg/mL (≈ 47.8 µM); MIC [10]: 10 µg/mL (≈ 47.8 µM); MIC (Coxsackievirus B4 [11]): 400 µg/mL (≈ 1910 µM); MIC (Sindbis virus [12]): > 400 µg/mL |
| Nc1ncnc2c1cc(Br)n2C1O[C@H](CO)[C@@H](O)[C@H]1O (stereo partly specified) | 36.5 (≈ 106 µM) | 150 (≈ 435 µM) | > 400 | 400 | > 400 | > 400 | 70 (≈ 203 µM) | > 200 | 70 (≈ 203 µM) | 400 | > 200 | 300 (≈ 869 µM) | 70 (≈ 203 µM) | 400 (≈ 1160 µM) | – |
| Nc1ncnc2c1c(Br)c(Br)n2C1O[C@H](CO)[C@@H](O)[C@H]1O (stereo partly specified) | 2.31 (≈ 5.45 µM) | > 10 | > 100 | 40 | > 40 | 100 | 10 (≈ 23.6 µM) | > 10 | > 10 | 40 | > 10 | > 40 | 10 (≈ 23.6 µM) | > 10 | – |
| Nc1ncnc2c1c(CCCO)cn2C1O[C@H](CO)[C@@H](O)[C@H]1O (stereo partly specified) | 1.28 (≈ 3.95 µM) | 7 (≈ 21.6 µM) | 7 (≈ 21.6 µM) | 40 | > 10 | > 40 | 7 (≈ 21.6 µM) | 7 (≈ 21.6 µM) | 2 (≈ 6.17 µM) | 40 | > 10 | 7 (≈ 21.6 µM) | 2 (≈ 6.17 µM) | 2 (≈ 6.17 µM) | – |
| Nc1ncnc2c1c(/C=C/Br)cn2C1O[C@H](CO)[C@@H](O)[C@H]1O (stereo partly specified) | 7.84 (≈ 21.1 µM) | > 1 | > 1 | 4 | > 1 | > 4 | > 1 | > 1 | 1 (≈ 2.69 µM) | 4 | > 1 | > 1 | 1 (≈ 2.69 µM) | > 1 | – |
| Nc1ncnc2c1c(Cl)c(Cl)n2C1O[C@H](CO)[C@@H](O)[C@H]1O (stereo partly specified) | 10.1 (≈ 30.1 µM) | > 10 | > 40 | 40 | > 40 | 40 | > 10 | > 10 | > 10 | 40 | > 10 | > 40 | > 10 | > 10 | – |
| N#C/C=C/c1cn(C2O[C@H](CO)[C@@H](O)[C@H]2O)c2ncnc(N)c12 (stereo partly specified) | 1.36 (≈ 4.29 µM) | 4 (≈ 12.6 µM) | 2 (≈ 6.3 µM) | 4 | 20 (≈ 63 µM) | 100 | > 10 | 1 (≈ 3.15 µM) | 7 (≈ 22.1 µM) | 100 | > 40 | 20 (≈ 63 µM) | 20 (≈ 63 µM) | 0.4 (≈ 1.26 µM) | – |
| CC(O)c1cn(C2O[C@H](CO)[C@@H](O)[C@H]2O)c2ncnc(N)c12 (stereo partly specified) | 0.111 (≈ 0.358 µM) | 0.2 (≈ 0.645 µM) | 2 (≈ 6.45 µM) | 40 | 7 (≈ 22.6 µM) | 10 | 2 (≈ 6.45 µM) | 0.7 (≈ 2.26 µM) | 0.7 (≈ 2.26 µM) | 40 | 7 (≈ 22.6 µM) | 0.4 (≈ 1.29 µM) | 0.4 (≈ 1.29 µM) | 0.2 (≈ 0.645 µM) | – |
| COC(C)c1cn(C2O[C@H](CO)[C@@H](O)[C@H]2O)c2ncnc(N)c12 (stereo partly specified) | 0.404 (≈ 1.25 µM) | 0.7 (≈ 2.16 µM) | 20 (≈ 61.7 µM) | 10 | > 40 | 100 | 2 (≈ 6.17 µM) | 0.7 (≈ 2.16 µM) | 2 (≈ 6.17 µM) | 100 | > 40 | > 40 | > 1 | > 10 | – |
